Data set [1] relates to Plasmodium falciparum. The data set is described as follows: Antimalarial activity against chloroquine-resistant Plasmodium falciparum K1 by pLDH reporter assay. The format is functional, organism-based. In a few lines: (§1)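 P. falciparum cultured in human A+ erythrocytes in RPMI-1640 (25 mM HEPES, hypoxanthine, gentamicin) with 10% human plasma, 37 °C, 93% N2/4% CO2/3% O2. Asynchronous parasites at 2.0% hematocrit, 0.5% parasitaemia. Compound added in water or 5% DMSO, 72 h at 37 °C. pLDH read-out: Malstat, then NBT/PES, formazan at 650 nm. EC50 from dose-response curve.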
A general note: In a reporter assay the amount or activity of a reporter protein is the signal.

Data set [2] deals with Plasmodium falciparum. The data set can be described thus: Antimalarial activity against chloroquine-sensitive Plasmodium falciparum FCR3 by pLDH reporter assay. The format is functional, organism-based. In a few lines: as §1
In data set [3] the test system is L929. The data set is described as follows: Cytotoxicity against mouse L929 cells by MTT assay. It counts as functional, cell-based. In a few lines: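 MTT assay in mouse L929 cells (1.8 × 10⁴ cells/well) in RPMI-1640 with 10% FBS. Compound added in distilled water or 10% DMSO (added solution), then 48 h at 37 °C, 5% CO₂. MTT 4 h, formazan dissolved in DMSO, absorbance read at 570 and 655 nm. EC50 from dose-response curve.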

The subject of data set [4] is L929. The data set is described as follows: Selectivity for L929 cells over Plasmodium falciparum FCR3 as EC50 ratio. The format is functional. An outline of the steps: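 Ratio of L929 EC50 to P. falciparum FCR-3 EC50. L929 EC50 by 48 h MTT assay. FCR-3 EC50 by pLDH assay: asynchronous parasites in human erythrocytes (2.0% hematocrit, 0.5% parasitaemia), RPMI with 10% human plasma. Incubated 72 h at 37 °C under 93% N₂/4% CO₂/3% O₂. Malstat/NBT-PES read-out at 650 nm; EC50 from dose-response curves.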

The nature of data set [5]: Toxicity in po dosed ICR mouse. It counts as organism-based. The conditions noted are these: in vivo. In a few lines: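 Acute toxicity in mice, compound given orally. LD50 determined.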
Data set [6] is described as follows: Therapeutic index; LD50 for ICR mice (Mus musculus)/ED50 against Plasmodium berghei NK65. To be noted: read-out: Ratio LD50/ED50. In a few lines:
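Index is mouse LD50 (oral acute toxicity) divided by oral ED50 against P. berghei in mice. For ED50, a 4-day suppressive test was used. Male ICR mice (18-20 g) were inoculated iv with 10⁶ parasitized RBC. Compound was given po in 5% gum arabic 2 h post-infection, then once daily on days 1-3. Parasitaemia was read from tail-blood thin films on day 4.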

For another data set, the system named is Plasmodium berghei. The data set is described as follows: Antimalarial activity against Plasmodium berghei NK65 infected ICR mice (Mus musculus) peroral dose. It counts as functional. An outline of the steps:
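P. berghei NK65 4-day suppressive test. Male ICR mice (18-20 g) infected i.v. with 10⁶ parasitized red cells. Compounds suspended in 5% gum arabic, given orally 2 h post-infection (Day 0), then once daily Days 1-3. Day 4 tail-vein blood, parasitaemia from thin blood films; ED50 from dose-response curve.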

Structures are written as SMILES. In brackets after ≈: the same amount, converted by molar mass. A value given as a limit tells only on which side of the number the result lay.

Here are results for 16 molecules from ChEMBL document CHEMBL1138962, “Exploration of a new type of antimalarial compounds based on febrifugine” (J Med Chem, 2006).

For orientation: EC50 means the concentration at which the effect is half-maximal. Take `O=C(C[C@H]1NCCC[C@@H]1O)Nc1nc(O)c2ccccc2n1`: the EC50 was > 1 µg/mL in the data set on Plasmodium falciparum [1], > 1 µg/mL with Plasmodium falciparum [2] and > 100 µg/mL in the data set on L929 [3].
As for `O=C(CN1CCCC(O)C1)Cn1cnc2ccccc2c1=O` (stereo not drawn), the EC50 was > 1 µg/mL with Plasmodium falciparum [1], > 1 µg/mL in the data set on Plasmodium falciparum [2] and > 100 µg/mL in the data set on L929 [3].
In the case of `O=C(COC1CCCNC1)Cn1cnc2ccccc2c1=O` (stereo not drawn), the EC50 was > 1 µg/mL in the data set with Plasmodium falciparum [1], > 1 µg/mL in the data set with Plasmodium falciparum [2] and > 100 µg/mL in the data set on L929 [3].
Usually LD50 stands for the dose expected to kill half of the subjects tested. As usually defined, the ED50 is the dose at which the effect has come halfway, by size or by number of responders. Low values mean greater potency, high ones weaker potency. `O=c1c2ccccc2ncn1CCC[C@H]1NCCC[C@@H]1O`: the EC50 in the data set with Plasmodium falciparum [1] amounted to 0.0236 µg/mL (≈ 0.0821 µM); in the data set on Plasmodium falciparum [2], 0.0225 µg/mL (≈ 0.0783 µM); in the data set with L929 [3], 4.45 µg/mL (≈ 15.5 µM). Moreover, the “Ratio EC50” value in the data set with L929 [4] came out at 198. For the same molecule, the LD50 in data set [5] was > 320 mg/kg. In addition, in data set [6], the selectivity ratio is > 14. In the data set with Plasmodium berghei (Plasmodium berghei, NK65, po), this molecule had an ED50 of 22.5 mg/kg.
In the case of `O=c1c2ccccc2ncn1CCCC[C@H]1NCCC[C@@H]1O`, the results for the EC50 in the data set with Plasmodium falciparum [1], with Plasmodium falciparum [2] and in the data set with L929 [3] were > 1 µg/mL, > 1 µg/mL and > 100 µg/mL, respectively.
For `O=c1c2ccccc2ncn1CC[C@H]1NCCC[C@@H]1O`, the concentration for a half-maximal effect (EC50) with Plasmodium falciparum [1] was > 1 µg/mL; in the data set with Plasmodium falciparum [2] it was > 1 µg/mL; in the data set with L929 [3], > 100 µg/mL.
`CC[C@H](O)[C@@H](CC(=O)Cn1cnc2ccccc2c1=O)NC`: the EC50 with Plasmodium falciparum [1] is > 1 µg/mL; in the data set on Plasmodium falciparum [2], > 1 µg/mL; with L929 [3], 6.44 µg/mL (≈ 21.2 µM). Moreover, the “Ratio EC50” value with L929 [4] is listed as <6.44.
Consider `O=C(C[C@H]1NCCC[C@@H]1O)Cn1cnc2ccsc2c1=O` (relative stereo), for which the EC50 in the data set on Plasmodium falciparum [1] stood at 0.00319 µg/mL (≈ 0.0104 µM); in the data set on Plasmodium falciparum [2] it was 0.00306 µg/mL (≈ 0.00996 µM); in the data set with L929 [3], 0.563 µg/mL (≈ 1.83 µM). Moreover, the “Ratio EC50” value with L929 [4] stood at 184. The LD50 in data set [5] was determined as 88 mg/kg. Moreover, the selectivity ratio in data set [6] is 30. The ED50 in the data set with Plasmodium berghei was found to be 2.95 mg/kg.
For `Cc1nc2ccccc2c(=O)n1CC(=O)C[C@H]1NCCC[C@@H]1O` (relative stereo), the EC50 in the data set on Plasmodium falciparum [1] worked out at 0.19 µg/mL (≈ 0.602 µM); with Plasmodium falciparum [2] it was 0.116 µg/mL (≈ 0.368 µM); in the data set on L929 [3] it was 15.6 µg/mL (≈ 49.5 µM). For the same molecule, in the data set with L929 [4], the “Ratio EC50” value is reported as 134.
In the case of `O=C(C[C@H]1NCCC[C@@H]1O)Cn1nnc2ccccc2c1=O` (relative stereo), the concentration for a half-maximal effect (EC50) turned out to be 0.154 µg/mL (≈ 0.509 µM) in the data set with Plasmodium falciparum [2] and 16.4 µg/mL (≈ 54.2 µM) in the data set on L929 [3]. In addition, the “Ratio EC50” value in the data set with L929 [4] turned out to be 106.
Take `O=C(C[C@H]1NCCC[C@@H]1O)Cn1ccc(=O)c2ccccc21` (relative stereo): the EC50 in the data set on Plasmodium falciparum [1] was > 1 µg/mL; in the data set with Plasmodium falciparum [2], > 1 µg/mL; in the data set with L929 [3], > 100 µg/mL.
`O=C(C[C@H]1NCCC[C@@H]1O)Cn1cnc2ncnc-2c1O` (relative stereo): the EC50 was 0.943 µg/mL (≈ 3.24 µM) in the data set on Plasmodium falciparum [1], 0.506 µg/mL (≈ 1.74 µM) with Plasmodium falciparum [2] and > 100 µg/mL with L929 [3]. Moreover, the “Ratio EC50” value with L929 [4] is >198.
With `O=C(C[C@H]1NCCC[C@@H]1O)Cn1cnc2ccc(F)cc2c1=O` (relative stereo), the EC50 in the data set on Plasmodium falciparum [1] turned out to be 0.000916 µg/mL (≈ 0.00287 µM); with Plasmodium falciparum [2], 0.00073 µg/mL (≈ 0.00229 µM); with L929 [3], 0.079 µg/mL (≈ 0.247 µM). For the same molecule, the “Ratio EC50” value in the data set on L929 [4] is 108. The LD50 in data set [5] was < 2.5 mg/kg.
Take `O=C(C[C@@H]1NCCC[C@H]1O)Cn1cnc2ccccc2c1=O` (single isomer, unassigned) [FEBRIFUGINE]: the EC50 in the data set with Plasmodium falciparum [1] came to 0.0014 µg/mL (≈ 0.00465 µM); with Plasmodium falciparum [2] it was 0.00142 µg/mL (≈ 0.00471 µM); in the data set on L929 [3] it was 0.167 µg/mL (≈ 0.554 µM). Moreover, the “Ratio EC50” value with L929 [4] was 118. Also, the LD50 in data set [5] turned out to be 7.1 mg/kg. Further, in data set [6], the selectivity ratio was found to be 17. In the data set on Plasmodium berghei (Plasmodium berghei, NK65, po), this molecule came in with a median effective dose (ED50) of 0.41 mg/kg.
Take `C[C@@H]1CC[C@H]2[C@@H](C)C(=O)O[C@@H]3O[C@@]4(C)CC[C@@H]1[C@]32OO4` [ARTEMISININ]: the concentration giving a half-maximal response (EC50) in the data set with Plasmodium falciparum [1] is 0.0117 µg/mL (≈ 0.0414 µM); in the data set on Plasmodium falciparum [2] it was 0.0179 µg/mL (≈ 0.0634 µM); with L929 [3], > 100 µg/mL. Besides, the “Ratio EC50” value in the data set with L929 [4] is >5590.
Consider `CCN(CC)CCCC(C)Nc1ccnc2cc(Cl)ccc12` (stereo not drawn) [CHLOROQUINE], for which the results for the concentration for a half-maximal effect (EC50) with Plasmodium falciparum [1], in the data set with Plasmodium falciparum [2] and in the data set on L929 [3] were 0.375 µg/mL (≈ 1.17 µM), 0.0475 µg/mL (≈ 0.148 µM) and 18.6 µg/mL (≈ 58.1 µM), respectively. Besides, in the data set with L929 [4], the “Ratio EC50” value is 392. The molecule further came in with an ED50 in the data set on Plasmodium berghei (Plasmodium berghei, NK65, po) of 1.53 mg/kg.
